{"data": "Measured values from different studies"}
{"Structure (SMILES)": "Cn1nccc1[C@]1(CNC(=O)c2ccc(F)c(F)c2-c2ccc(C(F)(F)F)cc2)NC(=O)NC1=O", "system": "male C57BL/6 mouse, plasma", "setting": "oral, 1 mg/kg", "quantity": "bioavailability", "value": "132%"}
{"Structure (SMILES)": "CN1CC[C@H]2c3nc4ccc(Cl)cc4c(=O)n3CC[C@H]21 (racemic)", "target or system": "SH-SY5Y", "assay": "cell growth or viability, ATP luminescence", "quantity": "CC50", "value": "> 20 µM"}
{"Structure (SMILES)": "CNC(=O)c1ccc(-c2cnn3ccc(C(=O)N(C)c4ccc(Cl)c(C(=O)O)c4)cc23)cc1", "system": "female C57BL/6 mouse, plasma", "setting": "oral, 10 mg/kg/day", "quantity": "AUC", "value": "34 ng·h/mL"}
{"Structure (SMILES)": "C[C@]12CC[C@H]3[C@@H](CCC4=CC(=O)CC[C@@]43C)[C@@H]1CC[C@@H]2O", "assay": "metabolic stability", "system": "Sprague-Dawley rat, hepatocytes", "setting": "1 µM", "quantity": "half-life", "value": "2.92 min"}
{"Structure (SMILES)": "CN1CCN(S(=O)(=O)c2cc([N+](=O)[O-])ccc2N(CCOS(C)(=O)=O)CCOS(C)(=O)=O)CC1", "system": "female SCID mouse, plasma", "setting": "intraperitoneal, 5 mg/kg", "quantity": "AUC(0-inf)", "value": "0.5 µM·h"}
{"Structure (SMILES)": "NCCNC(=O)O[C@H]1CCC[C@@]2(C1)OOC1(O2)C2CC3CC(C2)CC1C3 (stereo partly shown)", "system": "male CD-1 mouse, plasma", "setting": "intravenous, 3 mg/kg", "quantity": "AUC(0-inf)", "value": "757 ng·h/mL"}
{"Structure (SMILES)": "CC(C)C[C@H](NC(=O)[C@H](Cc1ccccc1)NC(=O)[C@H](Cc1ccccc1)NC(=O)Cc1ccc(-c2ccccc2)cc1)C(=O)N[C@@H](CCCCN)C(=O)N[C@@H](CCCNC(=N)N)C(=O)N[C@H](C(=O)N[C@@H](Cc1c[nH]c2ccccc12)C(=O)N[C@@H](CCCCN)C(=O)N[C@@H](CCCNC(=N)N)C(=O)O)C(C)C", "assay": "metabolic stability", "system": "rat, liver microsomes", "setting": "1 µM", "quantity": "half-life", "value": "5.12 min"}
{"Structure (SMILES)": "CNC(=O)c1ccc(-c2cnn3ccc(C(=O)N(C)c4ccc(Cl)c(C(=O)OC)c4)cc23)cc1", "system": "female C57BL/6 mouse, plasma", "setting": "oral, 10 mg/kg/day", "quantity": "AUC", "value": "9.1 ng·h/mL"}
{"Structure (SMILES)": "COCC1=N[C@@]2(O)[C@H](C(=O)N(C)OC)[C@@H](c3ccccc3)[C@]3(c4ccc(OC)cc4)Oc4cc(OC)cc(OC)c4[C@]23N1", "assay": "metabolic stability", "system": "male Sprague-Dawley rat, liver microsomes", "setting": "1 µM, pH 7.4", "quantity": "half-life", "value": "74.7 min"}
{"Structure (SMILES)": "C[C@]12CC[C@H]3[C@@H](CC=C4CC(O)CC[C@@]43CO)[C@@H]1CCC2O (stereo partly shown)", "assay": "metabolic stability", "system": "rat, liver microsomes", "quantity": "half-life", "value": "19.9 min"}
{"Structure (SMILES)": "CONC(=O)[C@H]1[C@@H](O)[C@@]2(O)c3c(OC)cc(OC)cc3O[C@@]2(c2ccc(OC)cc2)[C@@H]1c1ccccc1", "assay": "metabolic stability", "system": "rat, liver microsomes", "quantity": "half-life", "value": "58.3 min"}
{"Structure (SMILES)": "COc1cc(Cl)cc2c(=O)n3c(nc12)[C@@H]1CCCN(C)[C@@H]1CC3 (racemic)", "target or system": "SH-SY5Y", "assay": "cell growth or viability, ATP luminescence", "setting": "72 h", "quantity": "CC50", "value": "> 20 µM"}
{"Structure (SMILES)": "C=CS(=O)(=O)c1ccc(Nc2nc(OCC3CCCCC3)c3nc[nH]c3n2)cc1", "system": "male BALB/c mouse, plasma", "setting": "intraperitoneal, 20 mg/kg, single dose", "quantity": "AUC(0-t)", "value": "137 ng·h/mL"}
